Assay results reported in ChEMBL document CHEMBL2034823, “Synthesis and antiviral activity of certain second generation methylenecyclopropane nucleosides” (Bioorg Med Chem, 2012).

Assays:
[1] = Cytotoxicity against human MOLT3 cells after 7 days by Cell-Titer Glo assay; format: cell-based, MOLT-3
Procedure, shortened: (§1)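 Uninfected Akata, BCBL1, HSB-2 or MOLT-3 cells incubated with compound for seven days under the matching antiviral-assay conditions. CellTiter-Glo added and luminescence read. CC50 is the concentration reducing cell number by 50%.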

[2] = Cytotoxicity against human HSB2 cells after 7 days by Cell-Titer Glo assay; format: cell-based, CCRF-HSB-2; procedure, shortened: as §1
[3] = tested on: Human alphaherpesvirus 3; assay: Antiviral activity against VZV infected in human HFF cells assessed as reduction in cytopathic effect after 7 days by crystal violet staining; format: functional, organism-based; settings: Human alphaherpesvirus 3, HFF, 168 h
[4] = Cytotoxicity against human BCBL1 cells after 7 days by Cell-Titer Glo assay; format: cell-based; procedure, shortened: as §1
[5] = tested on: Human gammaherpesvirus 8; assay: Antiviral activity against HHV-8 infected in human BCBL1 cells assessed as reduction in viral DNA after 7 days by qPCR analysis; format: functional, organism-based; settings: Human gammaherpesvirus 8, BCBL1, 168 h
Procedure, shortened: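 BCBL1 cells kept in RPMI 1640 with 10% FBS, penicillin, gentamycin and L-glutamine. Lytic infection induced with phorbol 12-myristate 13-acetate, then cells added to triplicate compound dilutions. Incubation 7 days at 37 °C in humidified CO2. EC50 is the concentration halving viral DNA accumulation.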

[6] = tested on: Human gammaherpesvirus 4; assay: Antiviral activity against EBV Akata infected in human Akata cells assessed as reduction in viral DNA after 72 hrs by hybridization assay; format: functional, organism-based; settings: human gammaherpesvirus 4, Akata
Procedure, shortened: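 Akata cells kept in RPMI 1640 with 10% FBS, L-glutamine, penicillin and gentamicin. Latent infection was switched to productive by adding goat anti-human IgG, and cells were seeded into compound dilutions made in growth medium. After 72 h the DNA was denatured and blotted onto nylon membrane. Viral DNA was measured with a digoxigenin-labeled probe plus anti-hapten antibody. EC50 is the concentration halving viral DNA. Duplicate wells.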

[7] = tested on: Human betaherpesvirus 5; assay: Antiviral activity against HCMV infected in human HFF cells assessed as reduction in cytopathic effect after 8 days by plaque reduction assay; format: functional, organism-based; settings: Human betaherpesvirus 5, HFF, 192 h
Procedure, shortened: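 HFF monolayers seeded 2 days ahead and infected with AD169 at about 30 plaques per well, with 1 h adsorption. Compound was then added in MEM with 2% FBS, L-glutamine, penicillin, gentamycin and pooled human gamma globulin. After 8 days, neutral red stain and plaque counts by stereomicroscope. EC50 interpolated. Duplicate wells.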

[8] = tested on: Human alphaherpesvirus 2; assay: Antiviral activity against HSV-2 infected in human HFF cells assessed as reduction in cytopathic effect after 3 days by crystal violet staining; format: functional, organism-based; settings: Human alphaherpesvirus 2, HFF, 72 h
Procedure, shortened: (§2)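 Compound diluted over HFF monolayers, then HSV-1 (E-377) or HSV-2 (MS) added at MOI about 0.01 PFU/cell. Held 3 days in humidified 5% CO2. Stained 4 h with 0.1% crystal violet in formalin, rinsed, dried 24 h, and absorbance read at 595 nm. EC50 is 50% CPE reduction. Duplicate wells.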

[9] = Antiviral activity against HHV-6B infected in human Molt3 cells assessed as reduction in viral DNA after 7 days by hybridization assay; format: functional, cell-based, Human herpesvirus 6B; settings: Human betaherpesvirus 6B, MOLT-3, 168 h
Procedure, shortened: (§3)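 Compound serially diluted in medium. Uninfected HSB-2 cells were infected with HHV-6A (GS)-infected HSB-2 cells, and Molt-3 cells with HHV-6B (Z29)-infected Molt-3 cells. Incubation 7 days at 37 °C. Lysis in 4.5 M NaCl/1.2 M NaOH, then transfer to nylon membrane. Viral DNA quantified by digoxigenin-probe hybridization and EC50 calculated. Duplicate wells.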

[10] = Cytotoxicity against human HFF cells after 3 to 8 days by crystal voilet staining; format: cell-based
Procedure, shortened: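 Uninfected HFF cells exposed to the same concentrations as in the CPE assays (3 days for HSV, 7 for VZV, […]). Stained with crystal violet. CC50 is the concentration reducing cell number by 50%. Duplicate wells.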

[11] = tested on: Human alphaherpesvirus 1; assay: Antiviral activity against HSV-1 infected in human HFF cells assessed as reduction in cytopathic effect after 3 days by crystal violet staining; format: functional, organism-based; settings: Human alphaherpesvirus 1, HFF, 72 h; procedure, shortened: as §2
[12] = Antiviral activity against HHV-6A infected in human HSB2 cells assessed as reduction in viral DNA after 7 days by hybridization assay; format: functional, cell-based, Human herpesvirus 6A; settings: Human betaherpesvirus 6A, HSB2, 168 h; procedure, shortened: as §3
[13] = Cytotoxicity against human Akata cells after 7 days by Cell-Titer Glo assay; format: cell-based; procedure, shortened: as §1

Row | Structure (SMILES) | CC50 at 168 h [1] [µM] | CC50 at 168 h [2] [µM] | IC50 [3] [µM] | CC50 at 168 h [4] [µM] | IC50 [5] [µM] | IC50 [6] [µM] | IC50 [7] [µM] | IC50 [8] [µM] | IC50 [9] [µM] | CC50 [10] [µM] | IC50 [11] [µM] | IC50 [12] [µM] | CC50 at 168 h [13] [µM]
1 | CCCOc1nc(N)nc2c1ncn2/C=C1/CC1(CO)CO | > 20 | > 20 | 2.9 | > 20 | 16 | 8.9 | 1.1 | > 300 | 6.6 | > 300 | > 300 | 18 | > 20
2 | CCCCCCCCOc1nc(N)nc2c1ncn2/C=C1/CC1(CO)CO | > 20 | > 20 | > 100 | > 20 | > 20 | 13 | 29 | > 300 | 11.5 | > 300 | > 300 | > 20 | > 20
3 | Nc1nc(OCC(F)(F)F)c2ncn(/C=C3/CC3(CO)CO)c2n1 | > 20 | > 20 | > 300 | > 20 | 19 | 1.4 | 5.6 | > 300 | 8.9 | > 300 | > 300 | > 20 | > 20
4 | Nc1nc(NC2CC2)c2ncn(/C=C3/CC3(CO)CO)c2n1 | > 20 | > 20 | > 60 | 71.5 | 71 | > 20 | 24 | > 60 | > 20 | > 300 | > 60 | > 20 | > 20
5 | Nc1nc2c(ncn2/C=C2/CC2(CO)CO)c(=O)[nH]1 [FILOCICLOVIR] | > 20 | > 20 | > 100 | > 20 | 3 | 45 | 1.4 | > 100 | 8 | > 300 | > 100 | 1.3 | > 20
6 | Nc1nc(SC2CCCC2)c2ncn(/C=C3/CC3(CO)CO)c2n1 | > 20 | 91 | > 300 | > 20 | > 20 | 0.9 | > 50 | > 300 | 9.9 | > 300 | > 300 | 35 | > 20
7 | CCCCCCCCSc1nc(N)nc2c1ncn2/C=C1/CC1(CO)CO | > 20 | 60 | > 60 | > 20 | > 20 | > 20 | 20 | > 300 | 11 | > 300 | > 300 | > 20 | > 20
8 | CSc1nc(N)nc2c1ncn2/C=C1/CC1(CO)CO | > 20 | > 100 | > 60 | > 20 | > 20 | 11.4 | > 50 | > 300 | 11.6 | > 300 | > 300 | > 100 | > 20
9 | COCCOc1nc(N)nc2c1ncn2/C=C1/CC1(CO)CO | > 20 | > 20 | 13.9 | > 20 | > 20 | 20 | 17 | > 300 | > 20 | > 300 | > 300 | > 20 | > 20
10 | Nc1nc(SCc2ccccc2)c2ncn(/C=C3/CC3(CO)CO)c2n1 | > 20 | > 100 | > 60 | > 20 | > 20 | 3.1 | > 50 | > 300 | > 20 | > 300 | > 300 | 88 | > 20
11 | CCCCSc1nc(N)nc2c1ncn2/C=C1/CC1(CO)CO | > 20 | 89 | > 300 | > 20 | > 20 | 2.5 | > 50 | > 300 | 7 | > 300 | > 300 | 75 | > 20
12 | CC(C)Sc1nc(N)nc2c1ncn2/C=C1/CC1(CO)CO | > 20 | 94 | > 60 | > 20 | > 20 | 3.1 | 4 | > 300 | 7.5 | > 300 | > 300 | 70 | > 20
13 | CCCSc1nc(N)nc2c1ncn2/C=C1/CC1(CO)CO | > 20 | 98 | > 300 | > 20 | > 20 | > 20 | 42 | > 300 | 14.3 | > 300 | > 300 | 63 | > 20
